Measured values: ChEMBL document CHEMBL4014276, “Diphenylurea derivatives for combating methicillin- and vancomycin-resistant Staphylococcus aureus” (Eur J Med Chem, 2017)
Converted amounts (≈) assume the structure as drawn. The source made the active and inactive calls. The rule behind the calls is not given here.

What was measured:
[1] = Intrinsic clearance in human liver microsomes in absence of NADPH by LC-MS/MS method; format: ADME, microsome; conditions: read-out: CLH
Staphylococcus aureus [2] = assay: Antibacterial activity against methicillin-resistant Staphylococcus aureus USA300 NRS384 clinical isolate preincubated followed by bacterial subculturing for 2 weeks; format: functional
Staphylococcus aureus [3] = assay: Bactericidal activity against methicillin-resistant Staphylococcus aureus USA400 infected in mouse J774 cells assessed as reduction in colony forming units at 16 ug/ml after 4 hrs by time kill assay relative to control; format: functional; set-up: scale not given: the % may be the effect or the level left
How it was run: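 J774 murine macrophages in DMEM/10% FBS infected with MRSA USA400 at MOI ~100:1 for 1 h, extracellular bacteria killed with gentamicin 50 µg/mL; treated at 16 µg/mL in triplicate; after 4, 8 or 24 h cells washed, lysed with 0.1% Triton X-100, plated for CFU; percent reduction versus untreated, t-test.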

Staphylococcus aureus [4] = assay: Bactericidal activity against methicillin-resistant Staphylococcus aureus USA400 infected in mouse J774 cells assessed as reduction in colony forming units at 16 ug/ml after 24 hrs by time kill assay relative to control; set-up: scale not given: the % may be the effect or the level left
Staphylococcus aureus [5] = assay: Antibacterial activity against vancomycin-resistant Staphylococcus aureus VRSA4 after 20 hrs by broth microdilution method; format: functional; conditions: VRSA4, 20 h
How it was run: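 CLSI broth microdilution in cation-adjusted Mueller Hinton broth; compounds serially diluted, triplicate samples; 37 °C, 20 h. MIC read visually as lowest concentration with no visible growth; mean of triplicate determinations reported.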

Staphylococcus aureus [6] = assay: Antibacterial activity against methicillin-resistant Staphylococcus aureus USA100 NRS382 clinical isolate preincubated followed by bacterial subculturing for 2 weeks; format: functional
Staphylococcus aureus [7] = assay: Bactericidal activity against methicillin-resistant Staphylococcus aureus USA100 NRS382 clinical isolate after 18 hrs by broth microdilution method; format: functional; conditions: USA100 NRS382, 18 h
How it was run: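 From MIC wells without visible growth, 5 uL spotted onto Tryptic soy agar, incubated 37 °C for at least 18 h; MBC taken as lowest concentration giving 99.9% growth inhibition.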

J774 = assay: Cytotoxicity against mouse J774 cells up to 16 ug/ml after 24 hrs by MTS assay; format: cell-based; conditions: j774, 24 h
How it was run: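 Murine macrophages cultured in DMEM plus 10% FBS, 37 °C, 5% CO2; compounds at 8, 16, 32, 64 µg/mL in triplicate for 24 h against DMSO-matched controls. MTS reagent 4 h, read at OD490. Viability as % of DMSO control (triplicate mean ± SD); one-way ANOVA, Dunnett's post hoc, P < 0.05.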

[8] = Tmax in naive Sprague-Dawley rat at 50 mg/kg ,po administered via gavage by LC-MS/MS method; format: ADME, organism-based; conditions: in vivo
How it was run: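 Male naïve rats, three animals; single oral gavage dose in 5% ethanol, 45% PEG 400, 50% water. Blood drawn into EDTA-K2 tubes over 24 h post dose; plasma protein-precipitated with acetonitrile, parent quantified by LC/MS/MS.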

C/C(=N\NC(=N)N)c1ccc(NC(=O)Nc2ccc(OC3CCCCCC3)cc2)cc1
microsomal CLint [1]: 42.9 µL/min/mg | Activity (Staphylococcus aureus [2]): Active | Activity (Staphylococcus aureus [3]): 5% | Activity (Staphylococcus aureus [4]): 69% | MIC (Staphylococcus aureus [5]): 2 µg/mL (≈ 4.73 µM) | Activity (Staphylococcus aureus [6]): Active | MBC (Staphylococcus aureus [7]): 4 µg/mL (≈ 9.47 µM) | Activity (J774): Non-Toxic | Tmax [8]: 9.33 h
